Ecoli rRNA inh – inhibits bacterial ribosomal RNA function over humanized ribosomes | AID 720706 | GFP signal change (wild-type ribosome), % (concentration not given with the values) | 1.6% of 350,000 active | E. coli WT GFP vs humanized-ribosome RFP mutants, fluorescence, 24 h; stronger effect = lower value; DMSO median 0, no signal -100;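 active = significant combined selectivity score with lowered wild-type GFP, culture density cut under 30%, mutant RFP and density less affected; inactive = any of these conditions unmet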
CASP6 VEID inh – inhibitors of human caspase-6; AID 686996; inhibition, % at 12.5 µM; P55212; 0.53% of 350,000 active; purified caspase-6, Z-VEID-R110 cleavage fluorescence;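 active = mean inhibition across replicates at least about 35%, with every replicate also reaching that limit, limit read from the data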
Target sequence (P55212 24-179 limits assumed): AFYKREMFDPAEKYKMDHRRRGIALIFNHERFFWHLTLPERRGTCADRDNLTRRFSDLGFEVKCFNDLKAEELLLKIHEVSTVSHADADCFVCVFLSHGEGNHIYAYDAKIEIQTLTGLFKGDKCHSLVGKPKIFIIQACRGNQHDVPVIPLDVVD
Target sequence (P55212 194-293 limits assumed): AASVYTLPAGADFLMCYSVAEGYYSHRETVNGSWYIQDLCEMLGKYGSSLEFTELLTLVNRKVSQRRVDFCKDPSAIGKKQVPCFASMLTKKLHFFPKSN
PGC1a acetyl inh – PGC1a acetylation modulation, inhibitor mode. AID 651687. inhibition, % at 15.6 µM. 0.17% of 350,000 active. U2OS PGC1a acetylation, AlphaScreen anti-acetyl-lysine; with virally co-expressed GCN5 acetyltransferase;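 active = every replicate shows inhibition of at least 40%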
ERAP1 HTS inh – ERAP1 (human) enzyme inhibition; Q9NZ08; inhibition, % at 10.7 µM; 0.15% of 340,000 active; recombinant ERAP1, Leu-AMC fluorescence, 60 min;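 active = mean replicate inhibition of at least 30%, or all replicates individually reaching that 30% level; inactive = mean below 30% and not every replicate reaching it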
S100A4 inh HTS – blocks human S100A4 binding to myosin IIA peptide | P26447 | S100A4/TAMRA-MyoIIA peptide fluorescence polarization | inhibition, % at 10.7 µM | 0.14% of 360,000 active | AID 652163;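 active = mean inhibition of at least 70% across replicates, with every replicate also reaching that level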
Target sequence (P26447 whole entry, looked up): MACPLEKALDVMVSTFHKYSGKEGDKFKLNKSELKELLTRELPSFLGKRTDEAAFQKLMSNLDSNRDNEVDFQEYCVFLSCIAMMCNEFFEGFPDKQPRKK
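Material: S100A4 monomer (human). Medium: Calcium-containing HEPES buffer, pH 7.2. Probe or stimulus: labelled myosin peptide probe, 5 nM. Compound dosing: one concentration per compound. Timing: polarization read 5 min after assay mix addition, stable 5–60 min. Benchmarks: DMSO as neutral control, TFP as positive control.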
ARNT-TACC3 inh – ARNT/TACC3 interaction disruption; inhibition, % at 9.99 µM; 0.66% of 390,000 active; AlphaScreen His-ARNT PAS-B/GST-TACC3 binding, luminescence; TACC3 fragment carries E629A point mutation; AID 623870;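 active = mean inhibition of replicates at least 50% and at least half of replicates each reaching 50%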
ARNT Alpha ctr – counter-screen for ARNT/TACC3 inhibitors: AlphaScreen artifacts; shares compounds with ARNT-TACC3 inh; His-ARNT PASB-GST AlphaScreen artifact counter-screen, luminescence; AC50, µM (titrated, usually from 68 µM); 50% of 1,200 active;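 active = every separate test run was called active for a drop in luminescence, with AC50 within twice the top valid dose, actives reach about 71 µM in these data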
Hits are given with their value; – = inactive; · = not tested or not shown; + = active, no number. This is a sample that favours compounds with a hit; in the whole collection about 2.4% have one here.

SMILES	Ecoli rRNA inh	CASP6 VEID inh	PGC1a acetyl inh	ERAP1 HTS inh	S100A4 inh HTS	ARNT-TACC3 inh	ARNT Alpha ctr
O=C(CCN1CCCCC1)N[C@@H]1CC[C@@H](CCn2cc(-c3ccccc3)nn2)O[C@@H]1CO	–	–	–	–	–	–	·
COCCNC(=O)c1noc2c1CCc1cc(OC)ccc1-2	·	·	–	·	·	–	·
CCNC(=O)C[C@@H]1CC[C@@H]2[C@@H](COc3ccc(NC(=O)Nc4cccc(OC)c4)cc3C(=O)N2C)O1	–	·	–	·	·	–	·
CC(C)NC(=O)Nc1ccc2c(c1)C(=O)N([C@H](C)CO)C[C@@H](C)[C@H](CN(C)S(=O)(=O)c1ccccc1)OCCCC[C@H](C)O2	–	–	–	–	–	–	·
O=S(=O)(N[C@@H]1CC[C@@H](CCn2cc(-c3cccnc3)nn2)O[C@@H]1CO)c1ccc(F)cc1	–	–	–	–	–	–	·
CC1(C)CC(=O)C=C(Nc2ccccc2N)C1	–	–	–	–	–	51	–
O=C(NN=C1CCCC1)c1ccc(O)cc1O	–	–	–	–	–	48	–
O=C(Nc1ccc(N2CCN(C(=O)c3ccccc3F)CC2)cc1)c1ncn[nH]1	–	–	·	–	–	59	–
CCOC(=O)Cc1nnc(NC(=O)c2ncn[nH]2)s1	·	·	–	·	·	69	–
O=C(N[C@H]1CC[C@H](CCn2cc(-c3ccccn3)nn2)O[C@@H]1CO)c1cccnc1	–	–	–	–	–	83	33µM
CCCN(C(=O)Cc1nc(N)n[nH]1)C1(C(=O)Nc2ccccc2C)CCCCC1	·	·	–	·	·	50	–
O=C(N[C@H]1CC[C@H](CCn2cc(-c3ccccn3)nn2)O[C@H]1CO)c1cccnc1	–	–	–	–	–	85	44µM
CCOc1ccccc1-n1nnnc1SCC(=O)NC(=O)NCc1ccco1	·	·	–	·	·	–	·
O=C(N[C@H]1CC[C@@H](CCn2cc(-c3ccccn3)nn2)O[C@@H]1CO)c1cccnc1	–	–	–	–	–	83	52µM
C[C@@H]1CN([C@@H](C)CO)C(=O)c2cc(NC(=O)c3ccccc3)ccc2O[C@@H](C)CCCCO[C@@H]1CN(C)S(=O)(=O)c1cn(C)cn1	–	–	–	–	–	–	·
Cc1ccc(C2c3c(n[nH]c3C)C(=O)N2Cc2ccccc2)cc1 (stereo not drawn)	–	–	·	–	–	·	·
O=c1[nH]c(N2CCOCC2)cc2ccccc12	–	96	–	–	–	41	–
O=C(CSc1ccc(-c2ccccn2)nn1)NCc1ccc(Cl)cc1	–	–	–	·	–	53	69µM
O=C(C[C@@H]1C[C@@H]2c3cc(NC(=O)C4CCOCC4)ccc3O[C@@H]2[C@H](CO)O1)NCc1cccnc1	–	–	–	–	–	55	–
CO[C@H]1CN(C)C(=O)c2cc(NC(=O)c3cccc(Oc4ccccc4)c3)ccc2OC[C@H](C)NC[C@@H]1C	–	·	–	·	·	·	·
C[C@@H]1CN([C@H](C)CO)C(=O)c2cc(NC(=O)Nc3ccc(C(F)(F)F)cc3)ccc2O[C@@H](C)CCCCO[C@@H]1CN(C)Cc1ccc2c(c1)OCO2	–	–	–	–	–	56	26µM
Cc1cc(C)n(S(=O)(=O)c2ccc(Cl)cc2)n1	–	–	–	–	–	+	–
O=C(CN1C(=O)c2ccccc2S1(=O)=O)NCCSCc1ccccc1Cl	–	–	–	–	–	–	·
O=C(CCN1CCCCC1)N[C@H]1CC[C@H](CCNS(=O)(=O)c2ccc(Cl)cc2)O[C@H]1CO	–	–	–	–	–	–	·
O=C(O)c1c[nH]c2c([N+](=O)[O-])cccc2c1=O	–	36	–	–	–	49	–
SMILES	Ecoli rRNA inh	CASP6 VEID inh	PGC1a acetyl inh	ERAP1 HTS inh	S100A4 inh HTS	ARNT-TACC3 inh	ARNT Alpha ctr
COC(=O)c1ccccc1-c1ccc(C(c2c(C)[nH][nH]c2=O)c2c(C)[nH][nH]c2=O)o1	–	42	·	–	–	60	–
Cc1ccc(N(CC2CO2)S(=O)(=O)c2ccccc2[N+](=O)[O-])cc1 (stereo not drawn)	–	–	–	–	–	·	·
CC(=O)N(C)C[C@H]1Oc2ncc(C#CC(C)(C)O)cc2C(=O)N([C@@H](C)CO)C[C@@H]1C	–	–	–	–	–	–	·
COc1cccc(S(=O)(=O)N2CC[C@H]3[C@H](CO)Nc4ccc(C#Cc5ccccc5)cc4[C@H]32)c1	–	–	–	–	–	–	·
COc1ccc(NC(=O)Nc2ccc3c(c2)CC(=O)N([C@H](C)CO)C[C@@H](C)[C@@H](CN(C)Cc2ccc(C(=O)O)cc2)O3)cc1	–	–	–	–	–	–	·
Cc1ccc(N2C(=O)C(F)(F)C2c2ccccc2)cc1 (stereo not drawn)	–	–	·	–	–	·	·
O=C(N[C@H]1CC[C@@H](CCn2cc(C3CC3)nn2)O[C@@H]1CO)c1cccnc1	–	–	–	–	–	–	·
CCCN(CCC)c1nc(-c2ccccn2)nc2ccccc12	–	–	–	–	–	60	–
CC1(C)Cc2c(sc3nc4n(-c5ccccc5)c(=O)c(CCC(=O)O)nn4c(=O)c23)CO1	–	–	–	–	–	57	–
CN1C(=O)c2cc(NC(=O)C3CCOCC3)ccc2OC[C@H]2O[C@H](CC(=O)NC3CCCC3)CC[C@@H]21	–	–	–	–	–	–	·
O=c1oc(-c2ccccc2)nc2sc3c(c12)CCCC3	·	·	–	·	·	–	·
O=C(Nc1ccc2c(c1)OCO2)N[C@H]1CC[C@H](CCNC(=O)C2CCOCC2)O[C@H]1CO	–	–	–	–	–	–	·
O=C(NCC(F)(F)F)[C@H]1[C@H](CO)[C@H]2Cn3c(cccc3=O)[C@H]2N1CCC(F)(F)F	–	–	·	–	–	·	·
O=C1CCCC2=C1C(c1ccco1)Nc1ccc(C(=O)c3ccccc3)cc1N2 (stereo not drawn)	·	·	–	·	·	·	·
Cc1ccc(C(=O)Oc2ccccc2N2C(=O)C3CCC(C)CC3C2=O)cc1 (stereo not drawn)	·	·	–	·	·	–	·
O=C(c1ccccn1)N1CC[C@@H]2[C@H](CO)Nc3ccc(Br)cc3[C@@H]21	–	–	–	–	–	77	45µM
Cc1ccc(S(=O)(=O)Nc2ccc3c(c2)C(=O)N([C@@H](C)CO)C[C@@H](C)[C@H](CN(C)CC2CC2)OCCCC[C@H](C)O3)cc1	–	–	–	–	–	–	·
O=C(N[C@H]1CC[C@@H](CCn2cc(-c3ccccn3)nn2)O[C@H]1CO)c1cccnc1	–	–	–	–	–	69	26µM
NNC(=O)c1ccc(O)cc1O	–	–	·	–	–	56	–
COc1cccc(CNC(=O)CSc2ccc(-c3ccccn3)nn2)c1	–	–	–	·	–	66	61µM
C[C@@H]1CN([C@@H](C)CO)C(=O)c2cc(NC(=O)CCN3CCOCC3)ccc2O[C@@H]1CN(C)Cc1ccncc1	–	–	–	–	–	51	–
